# In the library only some 3.7% were active in any assay of this set; here they are far more common.
# Kir21 block: inhibitors of mouse Kir2.1 inward-rectifier potassium channel | Inward rectifier potassium channel 2 (Mus musculus), P35561 | hit rate 0.85% among 310,000 | B-score at 10 µM | AID 1672, 2009 | HEK293-Kir2.1, FluxOR thallium flux fluorescence; stronger effect = lower value;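 active = fluorescence ratio B-score at or below minus 3 SD of library scores, with starting-brightness B-score within 2 SD, cut at about -4.2 in these data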;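 also: channel flux triggered by added potassium and thallium sulfate stimulus; B-score of peak minus minimum fluorescence over baseline after thallium stimulus; more negative B-score means stronger Kir2.1 block with less thallium influx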
# KCNQ1 act: potentiators or activators of KCNQ1 channel, primary screen, cell-based, thallium flux, high-throughput; Potassium voltage-gated channel subfamily KQT member 1 (Homo sapiens), P51787; CHO-K1 KCNQ1, thallium flux FluxOR fluorescence; stronger effect = higher value; B-score at 10 µM; hit rate 0.35% among 310,000; AID 2648, 2010;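 active = fluorescence ratio B-score, a plate-corrected score, at least three library SD, with initial intensity B-score within 5 SD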
# Target sequence (P51787 whole entry, looked up): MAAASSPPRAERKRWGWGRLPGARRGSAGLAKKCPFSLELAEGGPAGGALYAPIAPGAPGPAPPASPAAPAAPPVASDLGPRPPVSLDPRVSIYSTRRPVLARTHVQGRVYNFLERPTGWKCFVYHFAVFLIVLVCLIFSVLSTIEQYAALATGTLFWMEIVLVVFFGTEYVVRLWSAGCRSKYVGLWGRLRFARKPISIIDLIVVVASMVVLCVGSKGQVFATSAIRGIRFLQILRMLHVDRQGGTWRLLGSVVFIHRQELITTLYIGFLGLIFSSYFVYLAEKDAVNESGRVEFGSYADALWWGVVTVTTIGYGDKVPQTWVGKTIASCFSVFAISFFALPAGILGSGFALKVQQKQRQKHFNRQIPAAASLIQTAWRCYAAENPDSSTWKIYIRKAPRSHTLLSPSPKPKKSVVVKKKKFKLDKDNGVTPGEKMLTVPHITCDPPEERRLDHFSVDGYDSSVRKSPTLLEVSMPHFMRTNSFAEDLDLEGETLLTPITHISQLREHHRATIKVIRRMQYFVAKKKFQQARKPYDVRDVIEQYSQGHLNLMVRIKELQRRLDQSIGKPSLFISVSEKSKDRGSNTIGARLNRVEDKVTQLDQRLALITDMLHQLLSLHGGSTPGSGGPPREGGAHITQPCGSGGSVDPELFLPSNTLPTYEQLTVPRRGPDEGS
#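 Schedule – 37 °C overnight plating, 90-min dark dye load, 20-min compound pretreatment · System – stable KCNQ1 CHO-K1 line · Probe or stimulus – thallium- and potassium-containing depolarizing buffer · Measured by – kinetic FluxOR fluorescence, 10 s baseline plus 110 s post-stimulus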
# KCNQ1 block: inhibitors of human KCNQ1 channel, primary screen, cell-based, thallium flux, high-throughput | Potassium voltage-gated channel subfamily KQT member 1 (Homo sapiens), P51787 | CHO-K1 KCNQ1, FluxOR thallium flux fluorescence; stronger effect = higher value | B-score at 10 µM | hit rate 1.3% among 310,000;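 active = compounds whose thallium flux B-score, printed positive for inhibition, exceeds three library SD while starting fluorescence stays within three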;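 also: channel opened by potassium depolarization with thallium stimulus after 20 min compound exposure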
# KCNK3 block: human KCNK3 channel inhibitors, primary screen, CHO cells, FluxOR thallium flux, B-score. Potassium channel subfamily K member 3 (Homo sapiens), O14649. FluxOR fluorescence; stronger effect = lower value. B-score at 10 µM. hit rate 0.84% among 340,000;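 active = B-score under library mean minus 4 SD, starting fluorescence ratio at most library mean plus 5 SD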;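 also: more negative B-score means stronger inhibition of thallium flux through KCNK3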
# KCNK9 inh: KCNK9 potassium channel inhibitors, primary screen, HEK293 cells, thallium flux | FluxOR thallium flux fluorescence; stronger effect = lower value | B-score at 10 µM | hit rate 1.2% among 310,000 | AID 488922, 2010;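 active = ratio B-score over 3 SD below the library mean, with starting fluorescence within 5 SD of its mean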;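 also: negative B-score means less thallium flux so channel inhibition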
# hERG rescue: hERG rescue from dofetilide block, primary screen, cell-based, CHO-hERG, FluxOR thallium flux, dofetilide IC70; Voltage-gated inwardly rectifying potassium channel KCNH2 (Homo sapiens), Q12809; hit rate 0.51% among 310,000; AID 1511, 2009; activation (rescue from dofetilide block), less the hit threshold, % at 10 µM; dofetilide IC70 present;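 active = activation above the mean of controls blocked by dofetilide plus 5 SD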;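 also: thallium influx through hERG after potassium depolarization seen as dye fluorescence rise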
# Numbers stand for hits; n = inactive; x = no result shown.
SMILES,Kir21 block,KCNQ1 act,KCNQ1 block,KCNK3 block,KCNK9 inh,hERG rescue
O=C(O)CC1(CC(=O)Nc2cc(C(F)(F)F)cc(C(F)(F)F)c2)CCCCC1,n,n,7,n,n,n
CCCn1c(=N)n(CC(O)COc2ccc(C)cc2)c2ccccc21 (stereo not given),n,n,n,n,n,n
Cc1ccc(OCCNC(=O)c2cccc(S(=O)(=O)N3CCN(C)CC3)c2)cc1,x,x,x,n,x,x
CCN(CC)C(=O)Cn1cc(C(=O)C(=O)N2CC=C(c3ccccc3)CC2)c2ccccc21,n,n,n,n,n,37.9
N#C/C(=C\c1c(Oc2ccc(Cl)cc2)nc2ccccn2c1=O)C(=O)NC1CCS(=O)(=O)C1 (stereo not given),-4.4,n,n,n,n,n
CC(Oc1cccc(Cl)c1)C(=O)NCc1ccc(S(N)(=O)=O)cc1 (stereo not given),n,n,n,n,n,n
O=C(COc1ccc2c3c(c(=O)oc2c1)CCC3)N[C@@H](Cc1ccccc1)C(=O)O,n,n,n,n,n,5.3
COc1ccc(CNC(=O)CN(c2ccc(C)cc2)S(=O)(=O)c2c(C)noc2C)cc1,n,n,n,n,n,n
O=C1CN(N=Cc2ccco2)C(=O)N1,x,x,x,n,x,x
C(=N\N1CCN(Cc2ccccc2)CC1)/c1ccccc1,n,n,n,n,n,n
COC(=O)c1cc(=O)n(-c2ccccc2)c(=Nc2ccccc2)s1,n,n,n,n,n,n
COc1ccc2c(c1)-c1nc(/N=C/c3ccc(O)cc3)sc1CC2,x,x,x,n,x,x
Cc1cc(-c2cc(-c3ccc(Cl)cc3)nc(N)c2C#N)co1,-4.9,n,n,n,n,n
CCC(C)(C)n1nnnc1C(c1ccncc1)N1CCC(Cc2ccccc2)CC1 (stereo not given),n,n,n,n,n,n
COc1cc(/C=N/N(c2ccccc2)c2ccccc2)ccc1O,n,n,11,n,n,n
CCCCCNCC(=O)Nc1cccc(C(=O)Nc2cccc(C(F)(F)F)c2)c1,n,n,6,n,n,n
CC(=O)n1cc(C(C[N+](=O)[O-])SCCN)c2ccccc21 (stereo not given),-13,n,n,n,n,n
COCCN(CCOC)Cc1c(O)ccc2c1O/C(=C\c1ccc(C)o1)C2=O,n,n,9,n,n,n
O=c1c2ccccc2c(C=NCCc2ccccc2)c(O)n1Cc1ccccc1,n,n,6,n,n,n
Cc1cc(C)c2cc(C#N)c(N3CCCN(C(=S)NCCCN(C)C)CC3)nc2c1,-6.6,n,n,n,n,n
Cc1occc1C(=O)N1CCC2(CCCN(Cc3ccc(F)c(F)c3)C2)C1 (stereo not given),n,n,n,n,n,n
CCOC(=O)CN1C(=O)N[C@@H](c2cccc(F)c2)C(C(=O)OC)=C1C,-6.1,n,n,n,n,n
O=C(Cc1ncc(C(F)(F)F)cc1Cl)NNc1cccc(F)n1,n,n,n,n,n,n
COc1ccc(C(=O)NC(=S)N(Cc2ccccc2)Cc2ccccc2)cc1,n,85,n,n,n,33
CN1CCc2c(sc3c2C(=O)NC(c2ccccc2)N3)C1 (stereo not given),n,n,n,n,n,n
SMILES,Kir21 block,KCNQ1 act,KCNQ1 block,KCNK3 block,KCNK9 inh,hERG rescue
COc1cccc(-c2csc(NC3OC(=O)c4c3ccc(OC)c4OC)n2)c1 (stereo not given),n,n,n,n,n,n
CC1(C)CC[C@]2(CO)[C@@H](O)C[C@]3(C)C(=CCC4[C@@]5(C)CC[C@H](O)C(C)(C)C5CC[C@]43C)[C@@H]2C1 (stereo not given in full),n,34,n,x,n,n
CC(C)[N+]1(C)[C@@H]2CC[C@H]1CC(OC(=O)C(CO)c1ccccc1)C2 (stereo not given in full),n,22,n,n,n,x
Cc1ccc2nc(SC(C)C(=O)NCc3ccc4c(c3)OCO4)[nH]c2c1 (stereo not given),n,n,n,n,n,19.3
CCCCN(Cc1ccc(C(=O)N[C@H](C(=O)O)C(C)C)cc1)C(=O)C(c1ccccc1)c1ccccc1,n,n,n,n,n,n
CC(C)c1ccc(C(=O)CN2C(=O)NC3(CCc4ccccc43)C2=O)cc1 (stereo not given),x,x,x,n,x,x
O=C(Nc1nnc(-c2ccc3c(c2)OCCO3)o1)C1CCCCC1,n,n,n,n,n,n
O=S(=O)(c1ccc(Cl)cc1)N1CCC(O)(CN2CCN(Cc3ccccc3)CC2)CC1,-5.39,n,n,n,n,n
Clc1ccc(/C(Cc2nc3ccccc3[nH]2)=N\Nc2ccccc2)cc1,n,n,9,n,-7.2,n
S=C(Nc1ccccc1Cl)N(CCN1CCCCC1)Cc1ccco1,n,n,n,n,n,n
CCn1c2ccccc2c2cc(NC(=O)c3ccc(=O)oc3)ccc21,n,n,n,n,n,n
N#C/C(=C(/O)c1ccc(-c2cccc([N+](=O)[O-])c2)o1)c1nc2ccccc2s1,n,n,7,n,n,n
Cc1ccc(-c2csc(/C(C#N)=C(\O)CCl)n2)cc1,n,n,6,n,n,n
N#C/C(=C\c1c(F)cccc1Cl)S(=O)(=O)c1ccccn1,n,n,n,n,n,n
Cc1ccc(Cn2c(=N)n(CC(=O)c3ccccc3)c3ccccc32)cc1,-8.9,n,n,n,n,n
CC(C)S(=O)(=O)C1=NSC2=NC(=O)/C(=C\c3ccc(-c4cccc(C(=O)O)c4)o3)C(=N)N21,x,x,x,n,x,x
COc1ccc(C(=O)NCC(=O)OCc2c(Cl)cccc2Cl)cc1OC,x,x,x,n,x,x
COc1ccc(S(=O)(=O)NCCSCc2cccc(C)c2)cc1Br,n,n,n,n,n,n
COc1ccccc1OCC(O)Cn1c(=N)n(Cc2ccccc2)c2ccccc21 (stereo not given),-4.6,n,n,n,n,n
Nc1nonc1NC(=O)NN=C1CCCCC1,n,n,n,n,n,n
CCOc1ccc(S(=O)(=O)N2CCCC(C(=O)NC3CC3)C2)cc1Cl (stereo not given),n,n,n,n,n,n
Cc1cccc(Oc2ccc(NC(=O)c3ccccc3C(=O)O)cc2)c1C,n,n,n,n,n,5.6
CC(C)CC(=O)Nc1ccc(C(=O)NNC(=S)NC(=O)C2CCCCC2)cc1,n,n,7,n,n,n
CC(=O)c1ccccc1NC(=O)CN1C(=O)NC2(CCCCCCC2)C1=O,x,x,x,n,x,x

# From PubChem
